Screening results: PubChem, several laboratories
Sampled rows, rich in hits. Any-hit rate of the full collection: about 1%.
FID counter – compounds displacing fluorescent DNA intercalator, primary screen, artefact control for HCV NS3 helicase inhibitor project, biochemical, FID fluorescence. DNA fluorescent intercalator displacement. inhibition, % at 7.9 µM. AID 1845, 2009. hit rate 0.17% among 290,000; in the data active = inhibition above about 37%;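 also: higher means more ethidium bromide displaced from hairpin DNA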
PvdQ acylase – P. aeruginosa PvdQ acylase inhibitors, primary screen, biochemical, fluorescence, plate reader and imaging, single point. PvdQ acylase [Pseudomonas aeruginosa LESB58]. purified PvdQ acylase. inhibition, % at 10 µM. hit rate 0.063% among 340,000. AID 488965, 2010; in the data active = inhibition above about 30%, passing the limit was not always enough
VIM-2 inh – VIM-2 metallo-beta-lactamase inhibitors, primary screen, biochemical, epi-absorbance readout, Pseudomonas aeruginosa enzyme; AID 1527, 2009; purified VIM-2, nitrocefin hydrolysis, epi-absorbance fluorescence; inhibition, % at 5.6 µM; hit rate 0.89% among 290,000;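 active = inhibition above the mean of all tested compounds plus 3 SD, cutoff set per screening run, cut at about 7.5% in these data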;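 also: red hydrolysis product quenches plate fluorescence so inhibitors raise well fluorescence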
RAD54 branch – inhibitors of human RAD54 branch migration, primary screen, biochemical, fluorescence, single point; hit rate 0.14% among 360,000; AID 602329, 2012; RAD54 Holliday junction branch migration, FAM/BHQ fluorescence; inhibition, % at 10.4 µM;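 active = mean normalized replicate activity at least 40 and at least half of replicates scoring 40 or more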;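 also: inhibitors cause a drop in the FAM fluorescence signal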
IMP-1 inh-1 – IMP-1 metallo-beta-lactamase inhibitors, primary screen, biochemical, epi-absorbance readout, Pseudomonas aeruginosa enzyme; metallo-beta-lactamase IMP-1 (Pseudomonas aeruginosa); purified IMP-1, nitrocefin hydrolysis, epi-absorbance fluorescence; inhibition, % at 5.6 µM; hit rate 0.45% among 290,000; AID 1556, 2009;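 active = inhibition above the mean plus 3 SD of all compounds in the same screening run, cut at about 4.5% in these data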
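assay system = purified recombinant IMP-1 metallo-beta-lactamase enzyme | schedule = 15 min preincubation plus 25 min reaction at 25 °C | signal = Epi-absorbance fluorescence, 480 nm excitation, 530 nm emission | read-out basis = percent inhibition from optical density relative to buffer-blank wells | controls = IMP-1 with DMSO as 0%, enzyme-free DMSO as 100%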
IMP-1 inh-2 – IMP-1 metallo-beta-lactamase inhibitors, confirmation, selectivity assay for selective VIM-2 inhibitor project, biochemical, epi-absorbance readout, triplicate; inhibition, % at 5.6 µM; AID 1856, 2009; 1,300 tested, under 10 active; purified IMP-1, nitrocefin hydrolysis, epi-absorbance fluorescence; shares compounds with VIM-2 inh; call rule not given here
VIM-2 FRET ctr – VIM-2 inhibitors in FRET format, confirmation, artefact control for selective VIM-2 inhibitor project, biochemical, epi-absorbance artifact exclusion; shares compounds with VIM-2 inh; purified VIM-2, CCF2 FRET substrate hydrolysis; inhibition, % at 5.6 µM; hit rate 23% among 1,300; AID 1857, 2009;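 active = inhibition above the mean of all tested compounds plus 3 SD, cut at about 19% in these data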
TEM-1 counter – TEM-1 serine beta-lactamase inhibitors, counter-screen for VIM-2 inhibitor project, biochemical, epi-absorbance, HTS; shares compounds with VIM-2 inh; Purified TEM-1, nitrocefin hydrolysis, epi-absorbance fluorescence; inhibition, % at 5.6 µM; hit rate 3% among 1,300; AID 1866, 2009;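 active = inhibition above that campaign's mean inhibition plus 3 SD, cut at about 0.46% in these data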
Target sequence (P62593 whole entry, looked up): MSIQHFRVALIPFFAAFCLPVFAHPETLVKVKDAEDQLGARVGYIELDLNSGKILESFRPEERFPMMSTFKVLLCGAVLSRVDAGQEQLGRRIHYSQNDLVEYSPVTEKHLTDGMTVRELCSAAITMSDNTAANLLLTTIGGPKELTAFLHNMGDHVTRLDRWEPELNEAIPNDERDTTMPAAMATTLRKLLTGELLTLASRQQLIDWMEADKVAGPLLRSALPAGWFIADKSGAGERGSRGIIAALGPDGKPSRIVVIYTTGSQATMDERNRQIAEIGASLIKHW
VIM-2 inh conf – VIM-2 metallo-beta-lactamase inhibitors, confirmation, biochemical, epi-absorbance, hits shared with IMP-1 screen; shares compounds with VIM-2 inh; purified VIM-2, nitrocefin hydrolysis; inhibition, % at 5.6 µM; hit rate 96% among 1,300; AID 2187, 2009;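 active = inhibition of the VIM-2 beta-lactamase enzyme above about 11% from the earlier first-round screen, limit read from the data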
Hits are given with their value; 0 = inactive; - = no result shown.

SMILES	FID counter	PvdQ acylase	VIM-2 inh	RAD54 branch	IMP-1 inh-1	IMP-1 inh-2	VIM-2 FRET ctr	TEM-1 counter	VIM-2 inh conf
Cn1c(=S)[nH]c2ccccc21	0	0	0	0	0	-	-	-	-
Cc1c(OC(C)C(=O)NCCCN2CCOCC2)ccc2c3c(c(=O)oc12)CCC3 (stereo not given)	0	0	24	0	0	0	0	0	33
CCOC(=O)c1[nH]c(C(=O)O)c(CCC(=O)OC)c1C	0	0	22	0	0	0	49	0	32
CCOC(=O)c1cnc2ccc(Br)cc2c1NCCO	0	0	0	0	0	-	-	-	-
O=C(C[C@@H]1C[C@H]2c3cc(NS(=O)(=O)c4ccc(F)cc4)ccc3O[C@H]2[C@H](CO)O1)NC1CCCCC1	-	-	-	0	-	-	-	-	-
O=C(Nc1cccc(C(=O)NC2CC2)c1)c1ccccc1	-	0	-	0	-	-	-	-	-
Cc1cccc(S(=O)(=O)N2CC[C@@H]3[C@H]2c2cc(C4=CCCCC4)ccc2N[C@@H]3CO)c1	-	-	-	0	-	-	-	-	-
C[C@H]1CN([C@@H](C)CO)C(=O)Cc2cc(NS(=O)(=O)c3ccc(Cl)cc3)ccc2O[C@H]1CN(C)Cc1ccncc1	-	-	-	0	-	-	-	-	-
C[C@@H]1CN([C@H](C)CO)C(=O)Cc2cc(NC(=O)Cc3cn(C)c4ccccc34)ccc2O[C@@H]1CN(C)S(=O)(=O)c1cccs1	-	-	-	0	-	-	-	-	-
CCn1c(SCC(=O)Nc2cc(C(C)(C)C)nn2-c2ccccc2)nnc1-c1cccs1	0	0	0	0	0	-	-	-	-
CCNC(=O)[C@@H]1[C@@H](CO)[C@@H]2Cn3c(ccc(-c4cccc(F)c4)c3=O)[C@@H]2N1Cc1cc(F)ccc1F	-	-	-	0	-	-	-	-	-
COCC(=O)N1CC[C@@H]2[C@H]1c1cc(-c3cccc(F)c3)ccc1N(C)[C@H]2CO	-	-	-	0	-	-	-	-	-
CCOC(=O)N1CCC(NC(=O)c2cc3c(-c4ccccc4F)nn(C)c3s2)CC1	0	0	0	0	0	-	-	-	-
CCOCCCNC(=O)c1cc2c(=O)n3cccc(C)c3nc2s1	0	0	16	0	0	0	0	0	31
c1ccc2c(c1)oc1c(NCCN3CCOCC3)ncnc12	0	0	0	0	0	-	-	-	-
N#Cc1cc2c(ccc3ccccc32)oc1=O	0	0	0	-	0	-	-	-	-
Cc1ccc(-n2c(-c3nn(C)cc3Cl)n[nH]c2=S)cc1	0	0	17	-	0	0	50	0	31
CCCc1nn(C)c2c(=O)[nH]c(-c3cc(S(=O)(=O)N4CCN(C)CC4)ccc3OCC)nc12	0	0	17	0	0	0	0	0	26
Cc1cc(NCCCn2ccnc2)n2c(nc3ccccc32)c1C#N	0	0	82	0	0	0	0	0	89
CN(c1ncnc(N)c1[N+](=O)[O-])C1CCS(=O)(=O)C1 (stereo not given)	0	0	0	0	0	-	-	-	-
C[C@@H](NC(=O)C[C@@H]1C[C@@H]2c3cc(NC(=O)C4CCOCC4)ccc3O[C@@H]2[C@@H](CO)O1)c1ccccc1	-	-	-	0	-	-	-	-	-
Cc1cc(C)c2nc3nc(C)c(C)cc3c(N)c2c1	0	0	18	-	0	0	0	0	29
C[C@H]1CN([C@@H](C)CO)C(=O)c2cc(-c3cccc(C#N)c3)cnc2O[C@@H]1CN(C)C(=O)c1ccccn1	-	-	-	0	-	-	-	-	-
Cn1c(=O)n(C)c2cc(/C=N/N=C3/NC(=O)C(CC(=O)O)S3)ccc21 (stereo not given)	0	0	22	-	0	0	0	0	37
O=C(Nc1ccc(N2CCCC2)cc1)c1ccc(Br)o1	0	0	0	0	0	-	-	-	-
